Measurements from ChEMBL document CHEMBL4304834, “3-Amino-chromanes and Tetrahydroquinolines as Selective 5-HT2B, 5-HT7, or σ1 Receptor Ligands” (ACS Med Chem Lett, 2019).

Columns and labels:
[1] = Displacement of [3H]-Flunitrazepam from BZP receptor in rat brain after 90 mins by microbeta scintillation counting method; format: tissue-based
In short: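 Radioligand binding run by the NIMH Psychoactive Drug Screening Program. Otherwise Ki comes from sigmoidal curve fits of triplicate measurements in a single experiment, or is averaged over repeated experiments each run in triplicate.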

[2] = target: D(1A) dopamine receptor (Homo sapiens, UniProt P21728); assay: Displacement of [3H]-SCH23390 from human recombinant dopamine D1 receptor expressed in HEKT cells at 10 uM after 90 mins by microbeta scintillation counting method relative to control; format: cell-based
[3] = target: T1, 5-hydroxytryptamine receptor 1D (Homo sapiens, UniProt P28221); assay: Displacement of [3H]5-CT from human recombinant 5-HT1D receptor transiently expressed in HEKT cells at 10 uM after 90 mins by microbeta scintillation counting method relative to control; format: cell-based
[4] = target: T2, Muscarinic acetylcholine receptor M2 (Homo sapiens, UniProt P08172); assay: Displacement of [3H]-QNB/[3H]-NMS from human recombinant Muscarinic acetylcholine M2 receptor expressed in stable CHO cells after 90 mins by microbeta scintillation counting method; format: cell-based
T2 sequence (P08172 whole entry): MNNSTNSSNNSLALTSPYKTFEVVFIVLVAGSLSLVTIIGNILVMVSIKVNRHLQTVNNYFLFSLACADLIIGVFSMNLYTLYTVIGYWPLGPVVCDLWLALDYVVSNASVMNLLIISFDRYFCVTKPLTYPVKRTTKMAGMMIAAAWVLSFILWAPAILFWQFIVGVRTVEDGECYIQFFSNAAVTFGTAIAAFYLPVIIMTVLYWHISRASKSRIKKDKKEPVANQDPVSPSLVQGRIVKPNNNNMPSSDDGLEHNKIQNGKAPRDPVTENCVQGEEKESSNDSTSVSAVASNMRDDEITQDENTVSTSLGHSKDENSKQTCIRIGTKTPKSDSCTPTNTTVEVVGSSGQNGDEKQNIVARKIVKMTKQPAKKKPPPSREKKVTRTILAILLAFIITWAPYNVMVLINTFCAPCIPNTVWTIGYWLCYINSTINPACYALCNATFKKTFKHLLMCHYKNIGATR
In short: (§1)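 Radioligand binding was run by the NIMH Psychoactive Drug Screening Program. Compounds were first screened at 10 μM. Those giving ≥50% binding were taken to full competition curves. Ki is reported as pKi from a sigmoidal curve fit of triplicate measurements in a single experiment; the error is the curve-fit error.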

[5] = target: T3, D(2) dopamine receptor (Homo sapiens, UniProt P14416); assay: Displacement of [3H]-N-methylspiperone from human recombinant dopamine D2 receptor expressed in stable fibroblast cells at 10 uM after 90 mins by microbeta scintillation counting method relative to control; format: cell-based
In short: (§2)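 Radioligand binding run by the NIMH Psychoactive Drug Screening Program. […] Otherwise Ki comes from sigmoidal curve fits of triplicate measurements in a single experiment, or is averaged over repeated experiments each run in triplicate.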

[6] = target: T4, 5-hydroxytryptamine receptor 2C (Homo sapiens, UniProt P28335); assay: Displacement of [3H]-Mesulergine from human recombinant 5-HT2C receptor expressed in HEKT cells after 90 mins by microbeta scintillation counting method; format: cell-based; in short: as §2
T4 sequence (P28335 whole entry): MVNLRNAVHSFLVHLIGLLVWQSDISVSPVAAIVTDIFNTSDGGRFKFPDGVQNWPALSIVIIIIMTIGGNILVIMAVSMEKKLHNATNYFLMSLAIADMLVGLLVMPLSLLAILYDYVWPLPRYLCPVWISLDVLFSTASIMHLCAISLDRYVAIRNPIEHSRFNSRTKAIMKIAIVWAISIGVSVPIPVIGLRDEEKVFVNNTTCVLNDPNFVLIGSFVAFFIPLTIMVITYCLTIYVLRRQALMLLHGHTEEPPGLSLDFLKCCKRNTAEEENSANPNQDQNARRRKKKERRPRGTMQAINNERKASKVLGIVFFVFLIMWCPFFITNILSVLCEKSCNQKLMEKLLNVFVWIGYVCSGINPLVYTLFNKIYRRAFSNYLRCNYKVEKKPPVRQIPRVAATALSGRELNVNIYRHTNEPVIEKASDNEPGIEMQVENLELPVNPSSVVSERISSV

[7] = target: Delta-type opioid receptor (Homo sapiens, UniProt P41143); assay: Displacement of [3H]-DADLE from human recombinant DOR receptor expressed in stable HEK cells at 10 uM after 90 mins by microbeta scintillation counting method relative to control; format: cell-based; in short: as §2
[8] = target: T3, D(2) dopamine receptor; assay: Displacement of [3H]-N-methylspiperone from human recombinant dopamine D2 receptor expressed in stable fibroblast cells after 90 mins by microbeta scintillation counting method; format: cell-based; in short: as §2
[9] = target: T1, 5-hydroxytryptamine receptor 1D; assay: Displacement of [3H]5-CT from human recombinant 5-HT1D receptor transiently expressed in HEKT cells after 90 mins by microbeta scintillation counting method; format: cell-based; in short: as §1
[10] = target: T5, Muscarinic acetylcholine receptor M4 (Homo sapiens) (UniProt P08173); assay: Displacement of [3H]-QNB/[3H]-NMS from human recombinant Muscarinic acetylcholine M4 receptor expressed in stable CHO cells at 10 uM after 90 mins by microbeta scintillation counting method relative to control; format: cell-based
T5 sequence (whole entry): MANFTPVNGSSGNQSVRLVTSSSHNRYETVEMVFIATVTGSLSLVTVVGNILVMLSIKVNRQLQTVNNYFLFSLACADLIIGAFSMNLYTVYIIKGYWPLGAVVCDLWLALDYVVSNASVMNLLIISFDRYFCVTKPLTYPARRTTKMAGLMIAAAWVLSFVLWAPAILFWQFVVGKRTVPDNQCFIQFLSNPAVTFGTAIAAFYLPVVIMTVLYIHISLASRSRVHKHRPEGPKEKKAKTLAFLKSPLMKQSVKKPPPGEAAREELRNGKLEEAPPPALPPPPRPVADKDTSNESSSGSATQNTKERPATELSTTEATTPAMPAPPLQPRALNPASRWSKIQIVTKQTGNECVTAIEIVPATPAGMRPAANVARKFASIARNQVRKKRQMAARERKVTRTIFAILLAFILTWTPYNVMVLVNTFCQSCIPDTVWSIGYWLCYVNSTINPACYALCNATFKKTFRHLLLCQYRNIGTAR

[11] = target: 5-hydroxytryptamine receptor 1E (Homo sapiens, UniProt P28566); assay: Displacement of [3H]-HT from human recombinant 5-HT1E receptor expressed in stable HEK cells after 90 mins by microbeta scintillation counting method; format: cell-based; in short: as §2
[12] = target: Histamine H2 receptor (Homo sapiens, UniProt P25021); assay: Displacement of [125I]-Iodoaminopotentidine from human recombinant histamine H2 receptor expressed in stable HEK cells after 90 mins by microbeta scintillation counting method; format: cell-based; in short: as §2
[13] = target: GABA-A receptor; anion channel (Rattus norvegicus) (UniProt O09028+P15431+P18506+P18508+P19969+P20236+P23574+P23576+P28471+P28473+P30191+P62813+P63079+P63138+Q91ZM7+Q9ES14); assay: Displacement of [3H]-Muscimol from GABAA receptor in rat brain at 10 uM incubated for 90 mins by microbeta scintillation counting method relative to control; format: tissue-based; in short: as §2
[14] = target: 5-hydroxytryptamine receptor 5A (Homo sapiens, UniProt P47898); assay: Displacement of [3H]-LSD from human recombinant 5-HT5A receptor expressed in Flp-In CHO cells after 90 mins by microbeta scintillation counting method; format: cell-based; in short: as §2
Sequence of 5-hydroxytryptamine receptor 5A (P47898 whole entry): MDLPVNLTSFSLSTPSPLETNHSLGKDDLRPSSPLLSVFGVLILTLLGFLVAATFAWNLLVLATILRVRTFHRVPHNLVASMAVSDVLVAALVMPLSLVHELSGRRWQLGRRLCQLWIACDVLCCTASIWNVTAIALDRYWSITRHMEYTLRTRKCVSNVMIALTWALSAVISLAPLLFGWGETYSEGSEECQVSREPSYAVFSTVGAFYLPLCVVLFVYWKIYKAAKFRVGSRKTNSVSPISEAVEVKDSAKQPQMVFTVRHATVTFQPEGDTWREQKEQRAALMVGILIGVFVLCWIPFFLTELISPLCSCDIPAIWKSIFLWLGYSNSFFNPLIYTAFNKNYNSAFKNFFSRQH

Sequence of Histamine H2 receptor (P25021 whole entry): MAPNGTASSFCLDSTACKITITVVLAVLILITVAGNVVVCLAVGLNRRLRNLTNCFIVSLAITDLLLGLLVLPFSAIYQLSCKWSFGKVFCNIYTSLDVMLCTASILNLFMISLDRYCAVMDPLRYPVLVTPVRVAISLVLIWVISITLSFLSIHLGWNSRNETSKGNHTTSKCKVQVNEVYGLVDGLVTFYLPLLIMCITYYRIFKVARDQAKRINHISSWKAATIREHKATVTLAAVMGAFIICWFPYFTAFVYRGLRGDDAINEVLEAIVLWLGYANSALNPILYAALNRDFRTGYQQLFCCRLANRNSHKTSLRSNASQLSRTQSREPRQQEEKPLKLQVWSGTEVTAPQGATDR
T3 sequence (P14416 whole entry): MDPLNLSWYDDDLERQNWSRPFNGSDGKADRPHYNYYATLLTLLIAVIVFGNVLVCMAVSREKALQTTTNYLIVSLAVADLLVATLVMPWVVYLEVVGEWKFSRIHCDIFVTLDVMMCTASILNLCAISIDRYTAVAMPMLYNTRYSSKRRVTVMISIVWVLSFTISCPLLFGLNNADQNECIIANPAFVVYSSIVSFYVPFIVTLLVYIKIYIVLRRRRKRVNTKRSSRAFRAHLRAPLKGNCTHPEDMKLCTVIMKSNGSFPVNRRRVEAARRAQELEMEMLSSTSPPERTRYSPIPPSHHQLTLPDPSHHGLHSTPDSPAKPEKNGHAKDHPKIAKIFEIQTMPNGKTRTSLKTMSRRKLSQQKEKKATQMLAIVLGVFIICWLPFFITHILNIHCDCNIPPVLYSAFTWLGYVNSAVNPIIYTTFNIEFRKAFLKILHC
Sequence of Delta-type opioid receptor (P41143 whole entry): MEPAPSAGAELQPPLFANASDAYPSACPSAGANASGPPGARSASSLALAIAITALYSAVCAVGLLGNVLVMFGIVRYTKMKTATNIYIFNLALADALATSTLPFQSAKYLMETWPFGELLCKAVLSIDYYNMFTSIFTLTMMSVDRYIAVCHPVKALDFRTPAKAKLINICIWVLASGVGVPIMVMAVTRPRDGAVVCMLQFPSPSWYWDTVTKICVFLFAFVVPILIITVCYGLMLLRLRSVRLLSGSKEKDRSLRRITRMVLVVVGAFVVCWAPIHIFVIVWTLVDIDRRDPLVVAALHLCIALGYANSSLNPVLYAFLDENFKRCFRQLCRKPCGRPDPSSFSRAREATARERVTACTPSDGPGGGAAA
T1 sequence (P28221 whole entry): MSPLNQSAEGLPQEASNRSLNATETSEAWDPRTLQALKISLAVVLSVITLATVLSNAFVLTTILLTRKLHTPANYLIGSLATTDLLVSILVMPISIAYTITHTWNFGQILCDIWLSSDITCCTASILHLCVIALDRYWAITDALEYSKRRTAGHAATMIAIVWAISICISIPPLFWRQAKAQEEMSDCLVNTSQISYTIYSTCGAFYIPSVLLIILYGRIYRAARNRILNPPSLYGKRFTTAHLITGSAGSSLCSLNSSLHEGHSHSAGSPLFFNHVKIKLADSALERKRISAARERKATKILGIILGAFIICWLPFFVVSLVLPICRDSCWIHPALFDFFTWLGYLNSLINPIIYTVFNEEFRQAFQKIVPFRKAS
Sequence of 5-hydroxytryptamine receptor 1E (P28566 whole entry): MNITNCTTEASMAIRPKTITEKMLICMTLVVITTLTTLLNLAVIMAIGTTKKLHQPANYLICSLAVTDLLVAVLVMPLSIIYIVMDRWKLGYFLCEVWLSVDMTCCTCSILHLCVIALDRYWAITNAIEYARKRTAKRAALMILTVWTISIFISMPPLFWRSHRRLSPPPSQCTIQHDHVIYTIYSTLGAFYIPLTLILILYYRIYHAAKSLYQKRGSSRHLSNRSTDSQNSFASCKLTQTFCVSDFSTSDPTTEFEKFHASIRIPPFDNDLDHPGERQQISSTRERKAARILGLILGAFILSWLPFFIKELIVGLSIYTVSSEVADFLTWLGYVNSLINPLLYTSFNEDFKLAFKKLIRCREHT
Sequence of D(1A) dopamine receptor (P21728 whole entry): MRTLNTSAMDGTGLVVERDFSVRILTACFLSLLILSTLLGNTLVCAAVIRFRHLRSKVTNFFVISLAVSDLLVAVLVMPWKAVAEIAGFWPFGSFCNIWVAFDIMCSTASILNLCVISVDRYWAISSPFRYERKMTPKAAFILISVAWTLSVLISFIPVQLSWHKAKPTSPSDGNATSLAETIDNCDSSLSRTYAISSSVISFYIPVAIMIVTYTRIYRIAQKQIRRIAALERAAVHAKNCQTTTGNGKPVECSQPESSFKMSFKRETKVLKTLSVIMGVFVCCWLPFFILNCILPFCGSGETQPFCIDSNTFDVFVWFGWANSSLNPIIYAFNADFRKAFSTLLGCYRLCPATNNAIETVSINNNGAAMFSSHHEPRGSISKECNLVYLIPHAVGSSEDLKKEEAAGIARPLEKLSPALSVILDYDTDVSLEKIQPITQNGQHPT

SMILES	pKi [1]	inhibition [2]	inhibition [3]	Ki [4]	inhibition [5]	Ki [6]	inhibition [7]	Ki [8]	Ki [9]	inhibition [10]	Ki [11]	Ki [12]	inhibition [13]	Ki [14]
COc1cc(OC)c2c(c1)OC[C@@]1(C)NCC[C@@H]21 (racemic)	5.2	< 50%	< 50%	> 10 µM	< 50%	1.58 µM	< 50%	> 10 µM	> 10 µM	< 50%	> 10 µM	> 10 µM	< 50%	–
C[C@@]12CN(c3ccccc3)c3ccccc3[C@@H]1CCN2 (racemic)	–	–	–	> 10 µM	–	> 10 µM	–	> 10 µM	> 10 µM	–	> 10 µM	2 µM	–	–
CC[C@H]1c2cc(OC)ccc2CC[C@@]1(C)N (racemic)	5.8	< 50%	< 50%	> 10 µM	< 50%	2.51 µM	< 50%	> 10 µM	> 10 µM	< 50%	> 10 µM	> 10 µM	< 50%	2 µM
CC[C@H]1c2cc(C)ccc2OC[C@@]1(C)N (racemic)	< 5	< 50%	< 50%	> 10 µM	< 50%	2.51 µM	< 50%	> 10 µM	> 10 µM	< 50%	> 10 µM	> 10 µM	< 50%	> 10 µM
CC[C@H]1c2ccccc2N(c2ccccc2)C[C@@]1(C)N (racemic)	–	–	–	> 10 µM	–	3.98 µM	–	> 10 µM	> 10 µM	–	> 10 µM	> 10 µM	–	> 10 µM
